An excerpt weighted towards active compounds, which were near 11% of everything screened.
S1P1 ag-PAM: S1P1 agonists and agonism potentiators, primary screen, cell-based, primary and confirmation screens, CRE-bla reporter. activation, % at 9.5 µM. 0.57% of 56,000 active. S1P1 CRE-bla cells, forskolin, beta-lactamase FRET, potentiator mode; S1P1 agonist co-added at EC20, 2 nM; 100% = saturating reference agonist, 0% = basal. Sphingosine 1-phosphate receptor 1 (Homo sapiens), P21453;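 active = activation above a cutoff set at the mean activation of all tested compounds plus 3 SD, cut at about 54% in these data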;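 also: forskolin at 4 µM as EC80 and the EC20 agonist is SEW2871; 100% = SEW2871 at its EC100 plus forskolin at EC80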
Target sequence (P21453 whole entry, looked up): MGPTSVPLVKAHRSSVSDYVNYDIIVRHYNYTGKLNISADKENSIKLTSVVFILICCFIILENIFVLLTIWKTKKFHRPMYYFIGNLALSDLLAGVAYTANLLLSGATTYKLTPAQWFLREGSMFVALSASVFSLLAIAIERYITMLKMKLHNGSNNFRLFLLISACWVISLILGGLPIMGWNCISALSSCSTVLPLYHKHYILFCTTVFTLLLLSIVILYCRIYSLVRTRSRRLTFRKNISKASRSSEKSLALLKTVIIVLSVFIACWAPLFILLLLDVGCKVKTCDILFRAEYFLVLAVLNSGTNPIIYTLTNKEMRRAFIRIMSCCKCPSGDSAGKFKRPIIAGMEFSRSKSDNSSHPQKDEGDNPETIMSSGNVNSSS
D1 mod: D1 CRE-luciferase signal change, two-sided – cell-based, HEK293 D1, dopamine EC30, D1 allosteric modulator project, primary screen | dopamine EC30 potentiation; actives deviate in either direction | B-score at 10 µM | 5.9% of 58,000 active;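 active = luminescence count or its row- and column-corrected plate score outside the 99.7% band of the plate's sample wells, on either side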
M1 antagonist: antagonists of rat M1 muscarinic receptor; 3.4% of 64,000 active; CHO-M1 cells, Fluo-4 calcium, ACh EC80 antagonist mode; active compounds read low; B-score at 10 µM; Muscarinic acetylcholine receptor M1 (Rattus norvegicus), P08482;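 active = calcium fluorescence response, raw or row-and-column corrected B-score, differing from the plate sample mean either way at a set confidence level, mostly lower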
S1P3 ag: human S1P3 receptor agonists, primary screen, cell-based, primary and confirmation, NFAT-BLA reporter; S1P3 NFAT-BLA reporter cells, agonism, FRET ratio; relative to 1 µM S1P, basal subtracted; activation, % at 4.5 µM; 0.1% of 60,000 active; AID 373, 2006;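 active = activation above the screen-wide mean plus 3 SD, cut at about 4.5% in these data, passing the limit was not always enough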
Target sequence (Q99500 whole entry, looked up): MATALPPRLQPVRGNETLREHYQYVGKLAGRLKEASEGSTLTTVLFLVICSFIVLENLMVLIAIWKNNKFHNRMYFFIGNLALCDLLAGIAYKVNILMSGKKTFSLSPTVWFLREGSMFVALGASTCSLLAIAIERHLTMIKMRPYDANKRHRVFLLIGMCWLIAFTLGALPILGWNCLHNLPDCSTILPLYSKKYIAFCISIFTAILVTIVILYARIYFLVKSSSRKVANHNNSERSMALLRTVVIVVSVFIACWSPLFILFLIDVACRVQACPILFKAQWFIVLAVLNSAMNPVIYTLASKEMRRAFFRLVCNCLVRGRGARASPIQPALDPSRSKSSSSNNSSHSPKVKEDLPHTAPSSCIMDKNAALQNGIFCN
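Measure – % activation relative to 1 µM S1P (100%), per plate · System – stable CHO line with human S1P3, Gα16, NFAT-BLA reporter · Timing – cells plated overnight, compound 4 h 37 °C, substrate 2 h RT · Technique – fluorescent BLA substrate, ex 405 nm, em 460/535 nm ratio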
M1 agonist: M1 muscarinic receptor agonists, primary screen, CHO-M1 cells, Fluo-4 calcium, agonist mode; Fluo-4 calcium fluorescence; active compounds read high; Muscarinic acetylcholine receptor M1; AID 626, 2007; 3% of 64,000 active; B-score at 10 µM;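 active = fluorescence rise, raw or as B-score row- and column-corrected plate score, outside the 99.7% band of its plate's samples, either direction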
M1 antag confirm: rat M1 muscarinic receptor antagonists, confirmation, CHO cells, Fluo-4 calcium, duplicate | shares compounds with M1 antagonist | ACh EC80 antagonism; active compounds read low | calcium response (max-min fluorescence) at 10 µM | 43% of 1,700 active | AID 677, 2007;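 active = calcium response below the same-plate mean of wells given acetylcholine alone at its 80%-effect dose, minus 3 SD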;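 also: raw fluorescence intensity difference in arbitrary instrument units and not normalized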
mGluR4 antag: human mGluR4 response to M1 antagonist hits, M1 allosteric modulator project, cell-based, antagonist mode, secondary assay 1. 0.9% of 1,700 active. CHO-mGluR4 calcium flux, Fluo-4 fluorescence, glutamate EC80; active compounds read low. shares compounds with M1 antagonist. fluorescence response (max-min) at 10 µM;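 active = fluorescence response below the plate's average for near-maximal glutamate wells, less 3 SD of those wells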;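 also: raw unnormalized fluorescence span taken in the window right after glutamate addition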
D1 PAM confirm: D1 receptor positive allosteric modulators, retest, confirmation, cell-based, HEK293 D1, CRE-luciferase, duplicate | shares compounds with D1 mod | luminescence at 10 µM | dopamine EC30 potentiation; active compounds read high | 88% of 2,200 active;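 active = luminescence in either of two replicates above the same-plate mean plus 3 SD of the low-dose dopamine control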
D1 ag no DA: D1 receptor agonism without dopamine, confirmation, mechanism study for D1 allosteric modulator project, cell-based, HEK293 D1, CRE-luciferase, secondary assay 1. AID 646, 2007. luminescence, no dopamine; active compounds read high. luminescence at 10 µM. shares compounds with D1 mod. 0.8% of 1,900 active; in the data active = luminescence above about 3900
Isoprot counter: counter-screen for D1 modulators: isoproterenol response in HEK293 cells; luminescence at 10 µM; AID 647; HEK293 D1 CRE-luciferase, isoproterenol EC30 counter-screen; active compounds read high; shares compounds with D1 mod; 63% of 2,200 active;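 active = luminescence in either replicate above plate mean of wells with a partly effective reference agonist dose plus 3 SD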;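 also: isoproterenol raises cAMP through native beta-adrenoceptor Gs so signal bypasses D1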
Numbers without * were called inactive; nt = not tested or not shown.

SMILES | S1P1 ag-PAM | D1 mod | M1 antagonist | S1P3 ag | M1 agonist | M1 antag confirm | mGluR4 antag | D1 PAM confirm | Isoprot counter | others
COc1ccc(C2CC(c3cc(OC)ccc3OC)n3nnnc3N2)cc1 (centres undefined) | -28 | 2.7* | -17* | 0 | 1.4 | 635 | 240 | 9576* | 2892 | D1 ag no DA=1560
O=c1n(-c2cccc(Cl)c2)c(=O)n2n1CCC2 | -3 | 0.45 | 0.16 | -1 | -0.39 | nt | nt | nt | nt
CN(Cc1cccs1)C(=O)COc1ccc(-c2nnco2)cc1 | 0 | -0.34 | -0.11 | 0 | -0.32 | nt | nt | nt | nt
CC1CCN(Cc2ccc(NC(=O)CC3Oc4ccccc4NC3=O)cc2)CC1 (centres undefined) | -1 | 2.8* | -11* | 0 | -0.7 | 24* | 229 | 5132 | 2660 | D1 ag no DA=1676
O=C(O)c1[nH]c2ccc(Cl)cc2c1CC(=O)N1CCN(c2ccccc2)CC1 | -42 | 3.1* | 0.45 | -1 | 0.013 | nt | nt | 5332 | 2544 | D1 ag no DA=1412
Cc1ccccc1-c1nnc(SCc2ccccc2)o1 | nt | -0.4 | -0.15 | 1 | -0.38 | nt | nt | nt | nt
Cn1cnc2c1c(=O)n(Cc1cccc(Br)c1)c(=O)n2C | nt | 11* | 0.11 | 0 | 0.42 | nt | nt | 12308* | 4408* | D1 ag no DA=1656
Cc1nc2ccc(F)cc2cc1C(=O)NC(C)C | -2 | -0.03 | 0.19 | 0 | -0.86 | nt | nt | nt | nt
COC(=O)c1cc2c(=O)n3ccccc3nc2n(C)c1=N | -64 | 1.3 | -0.55 | 3 | -0.68 | nt | nt | nt | nt
CN(C)c1ccc(NC(=O)CN2CCN(CC(=O)Nc3ccc(F)cc3)CC2)cc1 | -15 | 0.54 | -4.6* | 0 | -0.73 | 718 | 263 | nt | nt
CCC(=O)N1c2ccc(S(=O)(=O)CCC(=O)N3CCn4c3nc3ccccc34)cc2CC1C (centres undefined) | -24 | 3.9* | -3.3* | 0 | 0.61 | 508 | 208 | 12244* | 3500* | D1 ag no DA=1788
C/C=C/Cn1c(SCc2ccccc2)nc2c1c(=O)[nH]c(=O)n2C | -5 | 15* | -2.7* | -1 | 0.67 | 589 | 245 | 16256* | 4120* | D1 ag no DA=1572
C=CCn1c(=O)c2ccccc2n2c(SCc3c(C(=O)OCC)oc4ccccc34)nnc12 | -2 | 0.014 | -0.49 | 4 | 0.04 | nt | nt | nt | nt
CCCCSc1nc2c(cnn2-c2ccc(F)cc2)c(=O)[nH]1 | -22 | 7* | -2.9* | -1 | 0.039 | 643 | 155 | 7560* | 2732 | D1 ag no DA=1648
Cc1cc(C)c2nc(N3CCC(C(=O)N4CCCC4)CC3)sc2c1 | 12 | 3.5* | -8* | 0 | -0.1 | 233* | 180 | 5940 | 2920 | D1 ag no DA=1656
CC1CCN(CCc2nc3cc(NS(=O)(=O)c4ccc(F)cc4)ccc3n2C)CC1 | 8 | 0.091 | -4* | 0 | -0.1 | 405* | 267 | nt | nt
Cc1nnc(SCC(=O)Nc2nccs2)s1 | 17 | 0.58 | 0.11 | -1 | -0.14 | nt | nt | nt | nt
CCOCCn1c(SCc2ccccc2)nc2c1c(=O)[nH]c(=O)n2C | -7 | 0.26 | -0.27 | 0 | 0.15 | nt | nt | nt | nt
CCN(CC)CCOc1c(Br)ccc2c1sc1nc3n(c(=O)c12)CCC3 | -25 | 2.7* | -11* | 0 | -0.055 | 130* | 229 | 8312* | 6412 | D1 ag no DA=1568
Cc1nn(-c2nc3ccccc3s2)c(C)c1Oc1ccccc1O | 6 | -0.48 | 0.011 | 0 | 0.5 | nt | nt | nt | nt
O=C(CCCc1nc(-c2ccc(Cl)cc2)no1)Nc1cccnc1 | 0 | -1.3 | -2.7* | -1 | 1.4 | 528* | 214 | nt | nt
CC1CCN(CCc2nc3cc(NS(=O)(=O)c4ccccc4)ccc3n2C)CC1 | -1 | -0.33 | -6* | 0 | 1.1 | 415* | 262 | nt | nt
CCc1ccc(-c2nc(CN3CCC(C(=O)N4CCN(c5ccccn5)CC4)CC3)c(C)o2)cc1 | 24 | 7.1* | -2.6* | -1 | 0.42 | 411 | 213 | 6240* | 2640*
O=C(CSc1ncnc2c1oc1ccccc12)NC1CCCCC1 | -19 | nt | 0.37 | 0 | -0.77 | nt | nt | nt | nt
COCc1cc(C)nc(NC2CCCCC2)c1C#N | nt | 3.5* | -1 | -1 | 2.3 | nt | nt | 5216 | 2852 | D1 ag no DA=1592
SMILES | S1P1 ag-PAM | D1 mod | M1 antagonist | S1P3 ag | M1 agonist | M1 antag confirm | mGluR4 antag | D1 PAM confirm | Isoprot counter | others
Cc1oc(-c2ccc(Cl)cc2)nc1CN1CCC(C(=O)N2CCN(c3ccccn3)CC2)CC1 | -9 | -0.79 | -3.2* | -1 | 0.48 | 385 | 236 | nt | nt
CCOC(=O)N1CCN(S(=O)(=O)c2cc(Cl)c(OC)cc2Cl)CC1 | 0 | 0.94 | 0.043 | -1 | -0.26 | nt | nt | nt | nt
COC(=O)C(O)(CC(=O)Nc1cccc(SC)c1)C(F)(F)F (centres undefined) | -8 | 0.66 | 0 | -1 | 0 | nt | nt | nt | nt
Cc1ccc(S(=O)(=O)N2CCCC(C(=O)N(Cc3cccs3)C3CC3)C2)cc1 (centres undefined) | nt | nt | 0.32 | nt | 0.1 | nt | nt | nt | nt
CCSc1nc2cc(OC)c(OC)cc2c(=O)n1CC | -36 | 11* | -3.1* | 1 | 0.25 | 566 | 241 | 13604* | 3820* | D1 ag no DA=1368
CCOc1nc(C#N)nc(N2CCCCC2)n1 | -25 | 2.6* | -1.2* | 0 | -1.6 | 430* | 234 | 10912* | 3268* | D1 ag no DA=1612
CCCCCN=Cc1c(C)[nH]n(-c2nc3ccccc3s2)c1=O | -33 | -1.2 | -0.045 | 0 | -0.022 | nt | nt | nt | nt
O=C(CCN1CCC(c2ccccc2)C1)c1cccs1 (centres undefined) | 2 | -4.7* | -5.1* | -1 | 0.01 | 514 | 191 | nt | nt
O=C(CCN1C(=O)C2C3C=CC(C3)C2C1=O)Nc1ccc2c(c1)OCO2 (centres undefined) | -17 | -0.3 | -2.6* | -1 | 0.31 | 588 | 211 | nt | nt
CC(C)c1nc(-c2c(N)n(C)c(=O)n(C)c2=O)sc1C(=O)C(C)(C)C | -23 | nt | 0.49 | 1 | -0.059 | nt | nt | nt | nt
O=C(c1ccco1)N1CCN(S(=O)(=O)c2ccc3c(c2)CCN3C(=O)C2CC2)CC1 | -45 | 4.2* | -2.4* | 0 | -1.2 | 633 | 242 | 11508* | 3080 | D1 ag no DA=1616
